hERG rescue = hERG (human) protection from proarrhythmic block. Q12809. CHO-hERG, FluxOR thallium flux, dofetilide IC70 present. activation (rescue from dofetilide block), less the hit threshold, % at 10 µM. hit rate 0.51% among 310,000. AID 1511;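 active means activation above the mean of controls blocked by dofetilide plus 5 SD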;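 further: thallium influx through hERG after potassium depolarization seen as dye fluorescence rise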
KCNK9 inh = blocks the human KCNK9 two-pore domain potassium channel; hit rate 1.2% among 310,000; B-score at 10 µM; HEK293 KCNK9, FluxOR thallium flux fluorescence; stronger effect = lower value;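 active means ratio B-score over 3 SD below the library mean, with starting fluorescence within 5 SD of its mean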;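 further: negative B-score means less thallium flux so channel inhibition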
Kir21 inh = blocks the mouse Kir2.1 inward-rectifier potassium channel; hit rate 0.85% among 310,000; P35561; AID 1672; B-score at 10 µM; HEK293-Kir2.1, FluxOR thallium flux fluorescence; stronger effect = lower value;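 active means fluorescence ratio B-score at or below minus 3 SD of library scores, with starting-brightness B-score within 2 SD, cut at about -4.2 in these data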;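 further: channel flux triggered by added potassium and thallium sulfate stimulus; B-score of peak minus minimum fluorescence over baseline after thallium stimulus; more negative B-score means stronger Kir2.1 block with less thallium influx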
KCNQ1 inh = inhibitors of human KCNQ1 potassium channel; P51787; CHO-K1 KCNQ1, FluxOR thallium flux fluorescence; stronger effect = higher value; B-score at 10 µM; hit rate 1.3% among 310,000; AID 2642;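 active means compounds whose thallium flux B-score, printed positive for inhibition, exceeds three library SD while starting fluorescence stays within three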;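 further: channel opened by potassium depolarization with thallium stimulus after 20 min compound exposure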
Target sequence (P51787 whole entry, looked up): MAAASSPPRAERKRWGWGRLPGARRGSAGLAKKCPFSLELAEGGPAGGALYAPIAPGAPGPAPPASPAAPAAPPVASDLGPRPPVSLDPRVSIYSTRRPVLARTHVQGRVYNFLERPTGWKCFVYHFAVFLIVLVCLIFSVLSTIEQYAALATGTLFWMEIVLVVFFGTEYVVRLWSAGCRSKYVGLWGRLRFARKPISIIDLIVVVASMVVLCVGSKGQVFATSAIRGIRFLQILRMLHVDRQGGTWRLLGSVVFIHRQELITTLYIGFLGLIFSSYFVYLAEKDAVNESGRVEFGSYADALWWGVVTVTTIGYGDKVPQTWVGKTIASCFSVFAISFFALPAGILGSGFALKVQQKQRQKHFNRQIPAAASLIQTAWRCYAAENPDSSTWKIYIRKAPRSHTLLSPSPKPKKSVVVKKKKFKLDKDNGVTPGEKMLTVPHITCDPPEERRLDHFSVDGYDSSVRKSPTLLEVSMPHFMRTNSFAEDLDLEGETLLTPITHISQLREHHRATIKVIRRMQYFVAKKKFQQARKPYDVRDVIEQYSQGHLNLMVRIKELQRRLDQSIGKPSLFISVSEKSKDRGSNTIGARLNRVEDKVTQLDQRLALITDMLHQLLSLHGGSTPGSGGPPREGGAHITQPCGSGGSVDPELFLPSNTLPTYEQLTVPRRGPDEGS
KCNQ1 pot = human KCNQ1 channel potentiation or activation | hit rate 0.35% among 310,000 | CHO-K1 KCNQ1, thallium flux FluxOR fluorescence; stronger effect = higher value | P51787 | B-score at 10 µM;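 active means fluorescence ratio B-score, a plate-corrected score, at least three library SD, with initial intensity B-score within 5 SD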
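Assay system: CHO-K1 cells stably expressing KCNQ1. Medium: assay buffer for compound exposure, DMSO matched across wells. Timing: 37 °C overnight plating, 90-min dark dye load, 20-min compound pretreatment. Signal: kinetic FluxOR fluorescence, 10 s baseline plus 110 s post-stimulus.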
KCNK3 inh = human KCNK3 channel inhibition, primary screen; hit rate 0.84% among 340,000; B-score at 10 µM; O14649; AID 602410; CHO-KCNK3 thallium flux, FluxOR fluorescence; stronger effect = lower value;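 active means B-score under library mean minus 4 SD, starting fluorescence ratio at most library mean plus 5 SD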;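 further: more negative B-score means stronger inhibition of thallium flux through KCNK3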
KCNK9 block conf = human KCNK9 inhibitor confirmation. HEK293 KCNK9 cells, FluxOR thallium flux fluorescence. hit rate 43% among 4,900. AID 492992. inhibition, % at 10 µM. shares compounds with KCNK9 inh;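 active means thallium signal inhibited by more than 5 SD of the compound-free buffer control wells, on both duplicate plates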;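 further: 0% = assay buffer control wells without compound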
Kir21 sel = mouse Kir2.1 off-target activity of KCNK9 modulators; shares compounds with KCNK9 inh; Kir2.1 cells, FluxOR thallium flux fluorescence; inhibition, % at 10 µM; hit rate 4% among 4,900; AID 492993;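 active means thallium signal drop more than 5 SD beyond the mean of the no-compound control wells, seen in both duplicate plates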;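 further: signal is fluorescence rise after thallium addition divided by baseline fluorescence; plate controls were assay buffer only for no effect and full block by chlorpromazine control for full effect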
HEK293 Tl ctr = second check of KCNK9 modulator effects in non-induced HEK293 cells | inhibition, % at 10 µM | hit rate 40% among 4,900 | FluxOR thallium flux | shares compounds with KCNK9 inh | AID 492997;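 active means thallium signal drop beyond 5 SD of the untreated control mean, on both duplicate plates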;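 further: plate controls were buffer only IC0 wells for no effect and SID17386958 at its maximal inhibitory level for full effect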
KCNK3 confirm = human KCNK3 channel inhibition, confirmation assay. shares compounds with KCNK3 inh. CHO-KCNK3 thallium flux, FluxOR fluorescence; 0% buffer, 100% carvedilol maximal block. ratio percent of control, % at 10 µM. hit rate 99% among 2,400. AID 651638;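 active means ratio percent of control, averaged over triplicates, above buffer control mean plus 5 SD, cut at about 64% in these data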;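 further: ratio is the fluorescence rise from min to max over baseline after thallium stimulus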
KCNK3 noninduced = activity in cells without induced KCNK3 expression. shares compounds with KCNK3 inh. non-induced KCNK3 parental cells, FluxOR thallium flux; stronger effect = lower value. thallium flux ratio (lower = more inhibition) at 10 µM. hit rate 40% among 2,400. AID 651747;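 active means thallium flux ratio, averaged over three wells, more than 5 SD below the buffer control mean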;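 further: host cells are CHO cells without KCNK3 induction; ratio is peak minus trough fluorescence over baseline then normalized to buffer controls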
An asterisk follows results filed as active; i = inactive; / = no result shown. Most compounds without a hit are left out; they make up all but 3.7% or so of the library.

SMILES	hERG rescue	KCNK9 inh	Kir21 inh	KCNQ1 inh	KCNQ1 pot	KCNK3 inh	KCNK3 confirm	KCNK3 noninduced	others
Cc1c(C(=O)Nc2ccc(S(=O)(=O)N(C)C3CCN(C)CC3)cc2)oc2ccccc12	/	/	/	/	/	i	/	/
CC1CC1C(=O)OCc1cc(=O)n2cc(Br)ccc2n1 (stereo not given)	-5	i	-0.26	i	i	i	/	/
COc1ccccc1C1CCN(c2cc(O)ccc2[N+](=O)[O-])CC1	-13	-11*	-0.04	11*	i	-10*	111*	i	KCNK9 block conf=55%*;Kir21 sel=i;HEK293 Tl ctr=44%*
CC(C)(C)c1cc(OC(=O)c2ccccc2F)ccc1O	-4	-10*	-2.2	i	i	i	100*	i	KCNK9 block conf=34%*;Kir21 sel=i;HEK293 Tl ctr=39%*
Cc1ccccc1Sc1c(C#N)c(-c2ccccc2)nn1C	-11	-8.6*	-1.6	i	i	-12*	123*	0.13*	KCNK9 block conf=42%*;Kir21 sel=i;HEK293 Tl ctr=50%*
COc1ccc(C2c3[nH]c4ccccc4c3CCN2Cc2cccn2-c2ncccn2)cc1C (stereo not given)	-20	-18*	0.97	i	i	-13*	131*	0.14*	KCNK9 block conf=54%*;Kir21 sel=i;HEK293 Tl ctr=36%*
O=S(=O)(c1ccc(Br)s1)N1CCC(Cc2ccccc2)CC1	-19	i	0.89	i	i	-9.1*	100*	i	KCNK9 block conf=i;Kir21 sel=i;HEK293 Tl ctr=i
CCOC(=O)CN1C(=O)N[C@@H](c2ccccc2)C(C(=O)OC)=C1C	/	/	/	/	/	i	/	/
c1ccc(-c2nc(-c3nccc4ccccc34)oc2-c2ccccc2)cc1	-9	i	0.76	i	i	i	/	/	KCNK9 block conf=i;Kir21 sel=i;HEK293 Tl ctr=i
CC(C)N(Cc1ccccc1)C(=O)COC(=O)c1ccc(S(=O)(=O)N2CCOCC2)cc1	/	/	/	/	/	i	/	/
CCOC(=O)C1=NN(C(=O)COc2ccccc2)C(O)(c2ccc(Br)cc2)C1 (stereo not given)	1	-11*	0.05	i	i	i	/	/	KCNK9 block conf=i;Kir21 sel=i;HEK293 Tl ctr=i
COc1ccc(OC)c(NC(=O)c2cccc(NC(=O)c3ccccc3)c2)c1	-5	-9*	3.9	i	i	-11*	102*	i	KCNK9 block conf=47%*;Kir21 sel=i;HEK293 Tl ctr=i
CSc1ccccc1NC(=S)NCc1ccc(Cl)cc1	-7	i	1	i	i	i	/	/
Cn1c(C(=O)Nc2ccc3c(c2)OCCO3)cc2sccc21	-10	i	-2.3	i	i	i	/	/
Cc1cccc(COC(=O)CCCNC(=O)c2ccc(Cl)cc2)c1	/	/	/	/	/	i	/	/
N#C/C(=C/c1ccc(Sc2nc3ccccc3[nH]2)o1)c1cccc(F)c1	-15	i	0.68	13*	i	-9.8*	122*	i	KCNK9 block conf=i;Kir21 sel=i;HEK293 Tl ctr=i
CCCSc1nc(SCC(=O)NCc2ccccc2)c2c3c(sc2n1)COC(C)(CC)C3 (stereo not given)	-17	i	-1.2	i	i	i	/	/
CCCn1c(=O)c(C(=O)Nc2ccccc2C(=O)OCC)c(O)c2ccccc21	-11	-9.2*	-0.19	i	i	-8.9*	92*	i	KCNK9 block conf=54%*;Kir21 sel=i;HEK293 Tl ctr=38%*
CNC(=O)c1ccc(-c2cc(C(F)(F)F)nn2C)s1	-7	i	0.82	i	i	i	/	/
CN(C)CCNC(=O)/C=N/O	-1	i	0.1	i	i	i	/	/
COc1ccccc1N1CCN(C(=O)CCSCc2ccccc2F)CC1	-24	i	-0.23	i	i	i	/	/
COc1nnc(-c2ccc(N3CCCCC3)c(NC(=O)C3CCCCC3)c2)c2ccccc12	-15	-15*	-0.4	12*	i	-11*	125*	0.14*	KCNK9 block conf=52%*;Kir21 sel=i;HEK293 Tl ctr=i
O=C(COC(=O)c1cccs1)c1ccc2ccccc2c1	-15	-18*	-2.3	i	i	-13*	101*	i	KCNK9 block conf=56%*;Kir21 sel=i;HEK293 Tl ctr=30%*
COc1ccc(/C(C#N)=C/c2c(-c3ccc(Cl)cc3)nc3c(C)cccn23)cc1	-11	-11*	0.04	i	i	-10*	101*	0.15*	KCNK9 block conf=42%*;Kir21 sel=i;HEK293 Tl ctr=29%*
COCCn1c(SCC(=O)c2ccccc2)nc2ccccc2c1=O	-6	i	1.5	i	i	i	/	/
SMILES	hERG rescue	KCNK9 inh	Kir21 inh	KCNQ1 inh	KCNQ1 pot	KCNK3 inh	KCNK3 confirm	KCNK3 noninduced	others
CN1CCC(OC(=O)COc2ccccc2)CC1	-4	i	-0.4	i	i	i	/	/
CCn1nc(C)c(/C=N/NC(=O)c2ccc3c(c2)c(C)c(C)n3Cc2ccccc2)c1C	-1	-15*	0.04	i	i	i	/	/	KCNK9 block conf=54%*;Kir21 sel=i;HEK293 Tl ctr=28%*
O=C1CCC(/C=C/c2ccccc2)=NN1Cc1ccc(F)cc1	-10	i	2.3	i	i	i	/	/	KCNK9 block conf=i;Kir21 sel=i;HEK293 Tl ctr=i
Cc1ccc(C)c(C2=CSC3=NS(=O)(=O)CCN23)c1	-17	i	-0.26	i	i	i	/	/
Cc1cccc(C2c3[nH]c4ccccc4c3CCN2Cc2cccn2-c2ncccn2)c1 (stereo not given)	-32	-8.5*	-1.8	i	i	-14*	113*	i	KCNK9 block conf=i;Kir21 sel=i;HEK293 Tl ctr=32%*
CN(C)c1ccc(C(CNC(=O)c2ccccc2)c2c[nH]c3ccccc23)cc1 (stereo not given)	-14	-13*	0.03	i	i	-9.2*	101*	0.14*	KCNK9 block conf=54%*;Kir21 sel=i;HEK293 Tl ctr=27%*
COc1cc(/C=C(/C#N)C(=O)NC(C)c2ccccc2)cc(OC)c1O (stereo not given)	-8	i	-1.2	i	i	i	/	/
CCC(C)(C)n1nnnc1C(c1ccccc1OC)N1CCN(C(=O)c2ccco2)CC1 (stereo not given)	-4	-14*	3.3	i	i	-13*	106*	i	KCNK9 block conf=68%*;Kir21 sel=i;HEK293 Tl ctr=36%*
N#Cc1c(-c2ccccc2)c(-c2ccccc2)n(Cc2ccco2)c1NC(=O)c1cccs1	-5	-13*	-0.8	6*	i	-13*	112*	i	KCNK9 block conf=58%*;Kir21 sel=i;HEK293 Tl ctr=42%*
COc1cc(C)ccc1OCCOCCOc1c(C)cc(C)cc1Br	-11	i	0.01	i	i	i	/	/	KCNK9 block conf=i;Kir21 sel=i;HEK293 Tl ctr=i
Cc1nn(-c2ccccc2)c(C)c1NC(=O)COC(=O)c1cc(Br)ccc1O	-12	i	-0.03	i	i	i	/	/
